Results: ChEMBL document CHEMBL1212904, “Discovery of pyrrole-indoline-2-ones as Aurora kinase inhibitors with a different inhibition profile” (J Med Chem, 2010)
Activity calls are given as the source filed them. The calls are words filed in the database; no cut-off is given here.

Tests used:
[1] = system: Epidermal growth factor receptor (Homo sapiens), P00533 [T790M]; test: Inhibition of EGFR T790M mutant at 1 uM by radiometric method; type: protein assay
[2] = molecular target: Muscle, skeletal receptor tyrosine-protein kinase (Homo sapiens) (UniProt O15146); test: Inhibition of MUSK at 1 uM by KINOMEscan binding assay
[3] = molecular target: Serine/threonine-protein kinase mTOR (Homo sapiens) (UniProt P42345); test: Inhibition of mTOR at 1 uM by radiometric method
[4] = molecular target: Hepatocyte growth factor receptor (Homo sapiens) (UniProt P08581); test: Inhibition of c-Met at 1 uM by radiometric method
[5] = molecular target: Tyrosine-protein kinase JAK2 (Homo sapiens) (UniProt O60674); test: Inhibition of JAK2 at 1 uM by radiometric method
[6] = molecular target: Insulin-like growth factor 1 receptor (Homo sapiens) (UniProt P08069); test: Inhibition of IGF1R at 1 uM by radiometric method
[7] = molecular target: Macrophage colony-stimulating factor 1 receptor (Homo sapiens, UniProt P07333); test: Inhibition of CSF1R by radiometric method
[8] = molecular target: T1, Aurora kinase A (Homo sapiens) (UniProt O14965); test: Inhibition of aurora A in human HCT116 cells assessed as reduction of phosphorylated aurora A at Thr288 level measured at 1.25 to 40 uM after 3 hrs by Western blot analysis; type: cell-based; conditions: HCT-116
T1 sequence (whole entry): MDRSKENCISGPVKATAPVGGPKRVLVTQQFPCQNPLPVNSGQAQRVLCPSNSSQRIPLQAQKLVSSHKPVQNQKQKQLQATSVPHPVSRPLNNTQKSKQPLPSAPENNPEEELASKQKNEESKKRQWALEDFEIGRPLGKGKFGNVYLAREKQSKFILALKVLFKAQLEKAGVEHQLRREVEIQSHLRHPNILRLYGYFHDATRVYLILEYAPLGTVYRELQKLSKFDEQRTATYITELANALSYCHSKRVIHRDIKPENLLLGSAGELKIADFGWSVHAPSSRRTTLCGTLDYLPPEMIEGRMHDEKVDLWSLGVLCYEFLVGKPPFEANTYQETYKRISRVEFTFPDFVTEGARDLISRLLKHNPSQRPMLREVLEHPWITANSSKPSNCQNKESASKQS
Outline: (§1)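 HCT-116 cells were synchronized at G2/M with 200 ng/mL nocodazole for 17 h, then given inhibitor for a further 3.0 h. Cells were PBS-washed, boiled in 2× SDS sample buffer, and run on SDS-PAGE with immunoblotting. Rabbit antibodies detected pT288 Aurora A, total Aurora A, pS10 histone H3 and total H3; β-actin served as loading control.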

[9] = molecular target: Tyrosine-protein kinase receptor UFO (Homo sapiens) (UniProt P30530); test: Inhibition of AXL at 1 uM by KINOMEscan binding assay
[10] = molecular target: Phosphorylase b kinase gamma catalytic chain, skeletal muscle/heart isoform (Homo sapiens) (UniProt Q16816); test: Inhibition of PHKG1 at 1 uM by KINOMEscan binding assay
[11] = molecular target: T1, Aurora kinase A (Homo sapiens); test: Inhibition of aurora A in human HCT116 cells assessed as reduction of phosphorylated histone H3 at ser10 level measured at 1.25 to 40 uM after 3 hrs by Western blot analysis; type: cell-based; conditions: HCT-116; outline: as §1
[12] = molecular target: PI3-kinase p110-alpha/p85-alpha (Homo sapiens) (UniProt P27986+P42336); test: Inhibition of PI3K (p110alpha/p85-alpha) at 1 uM by radiometric method; type: protein-complex assay
[13] = molecular target: 3-phosphoinositide-dependent protein kinase 1 (Homo sapiens) (UniProt O15530); test: Inhibition of PDK1 at 1 uM by radiometric method
[14] = molecular target: Ephrin type-A receptor 1 (Homo sapiens) (UniProt P21709); test: Inhibition of EPHA1 at 1 uM by radiometric method
[15] = molecular target: Cyclin-dependent kinase 1 (Homo sapiens) (UniProt P06493); test: Inhibition of CDC2 at 1 uM by radiometric method
[16] = molecular target: Tyrosine-protein kinase Lck (Homo sapiens) (UniProt P06239); test: Inhibition of LCK at 1 uM by KINOMEscan binding assay
[17] = molecular target: RAC-alpha serine/threonine-protein kinase (Homo sapiens) (UniProt P31749); test: Inhibition of AKT1 at 1 uM by radiometric method
[18] = molecular target: Vascular endothelial growth factor receptor 2 (Homo sapiens, UniProt P35968); test: Inhibition of VEGFR2 at 1 uM by radiometric method
[19] = molecular target: Cyclin-dependent kinase 2/cyclin A (Homo sapiens) (UniProt P24941+P20248+P78396); test: Inhibition of CDK2/cyclinA at 1 uM by radiometric method; type: protein-complex assay
[20] = system: Serine/threonine-protein kinase B-raf (Homo sapiens), P15056 [V600E]; test: Inhibition of b-Raf V600E mutant at 1 uM by radiometric method
[21] = molecular target: Serine/threonine-protein kinase Chk1 (Homo sapiens) (UniProt O14757); test: Inhibition of CHK1 at 1 uM by radiometric method
[22] = molecular target: Platelet-derived growth factor receptor beta (Homo sapiens, UniProt P09619); test: Inhibition of PDGFRbeta by radiometric method
[23] = Inhibition of CHK2 at 1 uM by radiometric method
[24] = molecular target: Epidermal growth factor receptor (Homo sapiens) (UniProt P00533); test: Inhibition of EGFR at 1 uM by radiometric method
[25] = molecular target: PI3K p110 beta/p85 alpha (Homo sapiens) (UniProt P27986+P42338); test: Inhibition of PI3K (p110beta/p85-alpha) at 1 uM by radiometric method; type: protein-complex assay
[26] = molecular target: Serine/threonine-protein kinase B-raf (Homo sapiens) (UniProt P15056); test: Inhibition of b-Raf at 1 uM by radiometric method
[27] = molecular target: Mast/stem cell growth factor receptor Kit (Homo sapiens, UniProt P10721); test: Inhibition of c-Kit by radiometric method
[28] = molecular target: T1, Aurora kinase A (Homo sapiens); test: Inhibition of aurora A in human HCT116 cells assessed as reduction of phosphorylated histone H3 at ser10 level measured at 10 uM after 3 hrs by Western blot analysis; type: cell-based; conditions: HCT-116; outline: as §1
[29] = molecular target: ALK tyrosine kinase receptor (Homo sapiens) (UniProt Q9UM73); test: Inhibition of ALK at 1 uM by radiometric method
[30] = molecular target: Serine/threonine-protein kinase 10 (Homo sapiens) (UniProt O94804); test: Inhibition of LOK at 1 uM by KINOMEscan binding assay
[31] = molecular target: Proto-oncogene tyrosine-protein kinase receptor Ret (Homo sapiens) (UniProt P07949); test: Inhibition of RET at 1 uM by KINOMEscan binding assay
[32] = molecular target: Glycogen synthase kinase-3 beta (Homo sapiens) (UniProt P49841); test: Inhibition of GSK3B at 1 uM by radiometric method

Sequence of Insulin-like growth factor 1 receptor (Homo sapiens) (P08069 31-736 limits assumed): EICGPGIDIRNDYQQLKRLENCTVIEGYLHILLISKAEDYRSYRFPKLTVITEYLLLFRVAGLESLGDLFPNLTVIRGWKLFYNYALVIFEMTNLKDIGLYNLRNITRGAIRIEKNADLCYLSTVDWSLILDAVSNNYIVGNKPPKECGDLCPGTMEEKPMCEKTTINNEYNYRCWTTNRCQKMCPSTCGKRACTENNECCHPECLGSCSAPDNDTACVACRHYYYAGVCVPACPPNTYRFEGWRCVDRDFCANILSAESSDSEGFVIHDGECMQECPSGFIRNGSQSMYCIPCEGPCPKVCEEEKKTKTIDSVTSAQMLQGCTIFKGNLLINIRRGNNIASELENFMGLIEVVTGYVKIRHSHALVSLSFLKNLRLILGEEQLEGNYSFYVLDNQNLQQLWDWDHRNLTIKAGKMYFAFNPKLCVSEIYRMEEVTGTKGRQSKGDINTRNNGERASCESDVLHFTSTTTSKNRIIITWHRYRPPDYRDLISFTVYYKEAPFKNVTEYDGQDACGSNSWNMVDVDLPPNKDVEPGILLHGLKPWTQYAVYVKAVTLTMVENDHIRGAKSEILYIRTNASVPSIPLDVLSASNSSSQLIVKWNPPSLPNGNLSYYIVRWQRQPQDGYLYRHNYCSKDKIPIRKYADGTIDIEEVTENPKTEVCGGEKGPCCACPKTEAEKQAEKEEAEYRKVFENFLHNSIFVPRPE
Sequence of Insulin-like growth factor 1 receptor (Homo sapiens) (P08069 741-1367 limits assumed): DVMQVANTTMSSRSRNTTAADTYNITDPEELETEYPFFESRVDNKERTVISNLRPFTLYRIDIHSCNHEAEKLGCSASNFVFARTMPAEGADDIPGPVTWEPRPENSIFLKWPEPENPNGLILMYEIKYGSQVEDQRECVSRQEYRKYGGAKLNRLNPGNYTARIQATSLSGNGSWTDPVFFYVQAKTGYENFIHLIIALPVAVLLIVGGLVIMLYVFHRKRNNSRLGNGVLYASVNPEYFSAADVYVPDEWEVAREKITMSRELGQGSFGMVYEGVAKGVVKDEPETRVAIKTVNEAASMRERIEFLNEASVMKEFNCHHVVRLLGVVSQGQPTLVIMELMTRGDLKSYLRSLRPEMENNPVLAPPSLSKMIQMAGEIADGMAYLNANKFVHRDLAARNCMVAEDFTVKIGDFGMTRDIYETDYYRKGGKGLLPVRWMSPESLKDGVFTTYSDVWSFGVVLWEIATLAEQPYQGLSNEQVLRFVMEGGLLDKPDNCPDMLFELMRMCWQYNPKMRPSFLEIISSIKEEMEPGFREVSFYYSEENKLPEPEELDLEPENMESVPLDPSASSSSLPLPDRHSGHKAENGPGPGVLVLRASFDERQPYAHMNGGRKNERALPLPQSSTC
Sequence of Hepatocyte growth factor receptor (Homo sapiens) (P08581 whole entry): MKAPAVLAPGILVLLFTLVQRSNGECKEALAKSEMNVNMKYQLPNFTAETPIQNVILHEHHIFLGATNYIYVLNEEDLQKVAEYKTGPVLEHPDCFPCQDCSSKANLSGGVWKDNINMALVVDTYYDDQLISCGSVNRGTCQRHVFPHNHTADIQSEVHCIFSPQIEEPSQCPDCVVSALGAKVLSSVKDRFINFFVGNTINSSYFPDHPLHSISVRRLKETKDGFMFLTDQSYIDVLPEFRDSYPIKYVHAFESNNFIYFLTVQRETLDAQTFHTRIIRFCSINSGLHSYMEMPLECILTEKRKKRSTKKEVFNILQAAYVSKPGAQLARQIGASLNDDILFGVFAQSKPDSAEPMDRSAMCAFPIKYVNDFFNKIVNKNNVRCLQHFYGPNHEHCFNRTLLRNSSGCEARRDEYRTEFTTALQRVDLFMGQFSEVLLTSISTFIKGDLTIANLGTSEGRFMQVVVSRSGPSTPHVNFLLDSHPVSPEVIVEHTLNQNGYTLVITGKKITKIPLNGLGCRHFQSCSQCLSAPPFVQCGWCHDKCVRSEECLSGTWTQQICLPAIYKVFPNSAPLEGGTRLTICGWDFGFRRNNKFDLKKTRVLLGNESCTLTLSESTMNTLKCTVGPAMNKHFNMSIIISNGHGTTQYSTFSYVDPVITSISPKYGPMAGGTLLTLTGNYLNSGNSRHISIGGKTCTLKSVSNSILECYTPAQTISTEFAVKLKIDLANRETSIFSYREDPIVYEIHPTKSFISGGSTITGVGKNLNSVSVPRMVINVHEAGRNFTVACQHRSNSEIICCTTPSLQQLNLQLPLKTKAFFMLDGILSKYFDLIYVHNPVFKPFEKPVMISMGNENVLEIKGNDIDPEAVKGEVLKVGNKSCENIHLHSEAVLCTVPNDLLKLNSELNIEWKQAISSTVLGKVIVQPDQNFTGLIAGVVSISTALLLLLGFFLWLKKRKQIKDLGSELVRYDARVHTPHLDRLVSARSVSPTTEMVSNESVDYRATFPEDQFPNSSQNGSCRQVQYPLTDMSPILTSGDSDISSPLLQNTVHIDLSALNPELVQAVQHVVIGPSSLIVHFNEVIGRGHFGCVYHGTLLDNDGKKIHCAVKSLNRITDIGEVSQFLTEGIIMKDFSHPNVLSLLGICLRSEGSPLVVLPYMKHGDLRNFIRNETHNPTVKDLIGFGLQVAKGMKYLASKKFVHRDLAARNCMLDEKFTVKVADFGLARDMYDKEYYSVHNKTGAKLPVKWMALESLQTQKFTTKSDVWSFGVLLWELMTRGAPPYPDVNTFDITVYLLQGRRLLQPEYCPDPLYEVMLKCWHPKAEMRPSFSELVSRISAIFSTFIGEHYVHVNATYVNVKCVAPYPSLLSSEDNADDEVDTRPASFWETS
Sequence of Cyclin-dependent kinase 1 (Homo sapiens) (P06493 whole entry, looked up): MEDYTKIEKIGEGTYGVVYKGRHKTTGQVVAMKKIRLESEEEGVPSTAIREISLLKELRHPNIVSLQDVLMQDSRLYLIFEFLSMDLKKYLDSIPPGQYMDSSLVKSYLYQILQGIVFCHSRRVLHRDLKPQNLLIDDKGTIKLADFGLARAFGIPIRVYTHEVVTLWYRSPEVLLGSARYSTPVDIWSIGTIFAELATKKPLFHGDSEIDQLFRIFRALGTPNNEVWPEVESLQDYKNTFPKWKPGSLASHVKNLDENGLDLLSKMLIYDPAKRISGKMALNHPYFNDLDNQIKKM
Sequence of PI3K p110 beta/p85 alpha (Homo sapiens) (P27986 2-724 limits assumed): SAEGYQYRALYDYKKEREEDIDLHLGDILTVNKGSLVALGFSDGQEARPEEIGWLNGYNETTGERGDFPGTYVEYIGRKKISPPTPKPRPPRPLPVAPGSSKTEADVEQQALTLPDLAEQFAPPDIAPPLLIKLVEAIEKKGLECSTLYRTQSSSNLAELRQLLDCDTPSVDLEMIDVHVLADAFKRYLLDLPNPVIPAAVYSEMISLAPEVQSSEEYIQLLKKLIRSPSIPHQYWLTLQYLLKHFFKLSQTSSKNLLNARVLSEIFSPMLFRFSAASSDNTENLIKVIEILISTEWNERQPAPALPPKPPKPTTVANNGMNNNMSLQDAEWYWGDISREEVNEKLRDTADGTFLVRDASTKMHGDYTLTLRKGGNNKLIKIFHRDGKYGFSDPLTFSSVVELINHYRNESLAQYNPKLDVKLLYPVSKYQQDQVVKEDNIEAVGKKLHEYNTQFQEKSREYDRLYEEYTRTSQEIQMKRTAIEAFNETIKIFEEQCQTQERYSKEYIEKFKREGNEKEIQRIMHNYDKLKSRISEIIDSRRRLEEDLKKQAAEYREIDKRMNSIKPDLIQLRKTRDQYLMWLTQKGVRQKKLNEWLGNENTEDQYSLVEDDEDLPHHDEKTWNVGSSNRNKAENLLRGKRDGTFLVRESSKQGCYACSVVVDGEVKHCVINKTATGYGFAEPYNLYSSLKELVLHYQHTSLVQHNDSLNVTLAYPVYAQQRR
Sequence of PI3K p110 beta/p85 alpha (Homo sapiens) (P42338 whole entry partner): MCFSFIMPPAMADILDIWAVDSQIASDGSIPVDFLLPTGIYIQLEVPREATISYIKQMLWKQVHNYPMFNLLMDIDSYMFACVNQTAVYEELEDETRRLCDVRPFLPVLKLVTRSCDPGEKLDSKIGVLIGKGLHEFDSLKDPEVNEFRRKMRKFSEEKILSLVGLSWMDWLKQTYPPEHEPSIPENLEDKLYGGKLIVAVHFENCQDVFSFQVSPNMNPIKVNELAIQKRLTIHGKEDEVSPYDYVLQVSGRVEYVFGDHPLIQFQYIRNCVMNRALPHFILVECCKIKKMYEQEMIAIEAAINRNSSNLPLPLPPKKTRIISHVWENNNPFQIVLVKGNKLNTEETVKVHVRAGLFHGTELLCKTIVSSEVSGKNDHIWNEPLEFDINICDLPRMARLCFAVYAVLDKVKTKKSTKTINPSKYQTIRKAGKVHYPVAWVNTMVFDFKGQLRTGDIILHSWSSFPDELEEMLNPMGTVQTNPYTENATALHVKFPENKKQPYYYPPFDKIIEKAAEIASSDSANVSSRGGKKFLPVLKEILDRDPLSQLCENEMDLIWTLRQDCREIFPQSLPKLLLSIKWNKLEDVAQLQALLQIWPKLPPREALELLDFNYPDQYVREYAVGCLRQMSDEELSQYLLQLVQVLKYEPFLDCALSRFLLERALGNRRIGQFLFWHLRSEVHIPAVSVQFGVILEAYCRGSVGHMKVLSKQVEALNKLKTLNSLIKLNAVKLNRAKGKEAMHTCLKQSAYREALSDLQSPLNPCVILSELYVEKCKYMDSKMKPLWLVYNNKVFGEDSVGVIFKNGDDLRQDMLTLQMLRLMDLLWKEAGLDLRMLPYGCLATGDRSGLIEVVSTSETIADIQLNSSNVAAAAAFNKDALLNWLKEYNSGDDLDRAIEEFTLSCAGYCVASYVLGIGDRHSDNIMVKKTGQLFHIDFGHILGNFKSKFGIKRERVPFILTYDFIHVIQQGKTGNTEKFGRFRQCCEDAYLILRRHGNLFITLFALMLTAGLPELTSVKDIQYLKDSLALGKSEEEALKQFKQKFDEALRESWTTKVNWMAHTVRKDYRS

## CCOC(=O)CCc1c(/C=C2\C(=O)Nc3ccc(NS(=O)(=O)c4ccccc4)cc32)[nH]c2c1C(=O)CCC2
[1]
  inhibition: 14%
[2]
  residual activity: < 10%
[3]
  inhibition: 9%
[4]
  inhibition: 32%
[5]
  inhibition: 30%
[6]
  inhibition: 24%
[7]
  IC50: > 1 µM
[8]
  inhibition: Active
[9]
  residual activity: < 10%
[10]
  residual activity: < 10%
[11]
  inhibition: Active
[12]
  inhibition: 11%
[13]
  inhibition: 24%
[14]
  inhibition: 29%
[15]
  inhibition: 33%
[16]
  residual activity: < 10%
[17]
  inhibition: 11%
[18]
  inhibition: 74%
[19]
  inhibition: 71%
[20]
  inhibition: 3%
[21]
  inhibition: 10%
[22]
  IC50: > 1 µM
[23]
  inhibition: 17%
[24]
  inhibition: 5%
[25]
  inhibition: 1%
[26]
  inhibition: -1%
[27]
  IC50: > 1 µM
[28]
  inhibition: Active
[29]
  inhibition: 80%
[30]
  residual activity: < 10%
[31]
  residual activity: < 10%
[32]
  inhibition: 47%

## CN(C)CCCc1c(/C=C2\C(=O)Nc3ccc(NS(=O)(=O)c4ccccc4)cc32)[nH]c2c1C(=O)CCC2
[1]
  inhibition: 8%
[2]
  residual activity: < 10%
[3]
  inhibition: 25%
[4]
  inhibition: 32%
[5]
  inhibition: -3%
[6]
  inhibition: 6%
[7]
  IC50: < 1 µM
[8]
  inhibition: inactive
[9]
  residual activity: < 10%
[10]
  residual activity: < 10%
[11]
  inhibition: Active
[12]
  inhibition: 5%
[13]
  inhibition: 11%
[14]
  inhibition: 24%
[15]
  inhibition: 12%
[16]
  residual activity: < 10%
[17]
  inhibition: 9%
[18]
  inhibition: 51%
[19]
  inhibition: 46%
[20]
  inhibition: -4%
[21]
  inhibition: 58%
[22]
  IC50: < 1 µM
[23]
  inhibition: 56%
[24]
  inhibition: 4%
[25]
  inhibition: -2%
[26]
  inhibition: 2%
[27]
  IC50: < 1 µM
[28]
  inhibition: Active
[29]
  inhibition: 85%
[30]
  residual activity: < 10%
[31]
  residual activity: < 10%
[32]
  inhibition: 24%
